# Measured values reported in ChEMBL document CHEMBL3102728, “Leonurusoleanolides E-J, minor spirocyclic triterpenoids from Leonurus japonicus fruits” (J Nat Prod, 2014).
# Columns and labels:
# Format in all cases: functional, cell-based
# [1] = Cytotoxicity against human KE-97 cells after 72 hrs by CellTitre-Glo luminescent cell viability assay; details: KE-97, 72 h
# [2] = Cytotoxicity against human BGC823 cells after 72 hrs by CellTitre-Glo luminescent cell viability assay; details: BGC-823, 72 h
# Jurkat = assay: Cytotoxicity against human Jurkat cells after 72 hrs by CellTitre-Glo luminescent cell viability assay
# Summary of the method: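 Jurkat grown in RPMI-1640 with 10% FBS and penicillin/streptomycin at 37 °C, 5% CO2. Cells seeded at 1000 per well, then given serially diluted compounds, with staurosporine as the positive control. Incubated 72 h in the dark, away from bright light. Viability read by CellTiter-Glo luminescence. IC50 obtained by regression of % viable cells against log concentration, 10 concentrations, triplicate experiments.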
# MCF7 = assay: Cytotoxicity against human MCF7 cells after 72 hrs by CellTitre-Glo luminescent cell viability assay; details: MCF7, 72 h
# Huh-7 = assay: Cytotoxicity against human HuH7 cells after 72 hrs by CellTitre-Glo luminescent cell viability assay; details: Huh-7, 72 h
SMILES,IC50 [1] [µM],IC50 [2] [µM],IC50 (Jurkat) [µM],IC50 (MCF7) [µM],IC50 (Huh-7) [µM]
COc1cc(/C=C\C(=O)OC[C@@]2(C)[C@@H]3CC[C@]4(C)[C@H](CC=C5[C@@H](O)[C@]6(CCC(C)(C)C6)CC[C@]54C)[C@@]3(C)C[C@@H](O)[C@@H]2O)ccc1O (relative stereo),> 10,> 10,> 10,> 10,> 10
CC1(C)CC[C@]2(CC[C@]3(C)C(=CC[C@@H]4[C@@]5(C)C[C@@H](O)[C@H](OC(=O)/C=C/c6ccc(O)cc6)[C@@](C)(CO)[C@@H]5CC[C@]43C)[C@H]2O)C1,> 10,> 10,> 10,> 10,> 10
CN[C@@H]1C[C@H]2O[C@@](C)([C@@H]1OC)n1c3ccccc3c3c4c(c5c6ccccc6n2c5c31)C(=O)NC4 [STAUROSPORINE],,,0.14,,
COc1cc(/C=C/C(=O)O[C@H]2[C@H](O)C[C@@]3(C)[C@@H](CC[C@]4(C)[C@@H]3CC=C3[C@@H](O)[C@@]5(CCC(C)(C)C5)CC[C@]34C)[C@]2(C)CO)ccc1O,> 10,> 10,> 10,> 10,> 10
COc1cc(/C=C\C(=O)O[C@H]2[C@H](O)C[C@@]3(C)[C@@H](CC[C@]4(C)[C@@H]3CC=C3[C@@H](O)[C@@]5(CCC(C)(C)C5)CC[C@]34C)[C@]2(C)CO)ccc1O,> 10,> 10,> 10,> 10,> 10
CC1(C)CC[C@@]2(CC[C@]3(C)C(=CC[C@@H]4[C@@]5(C)C[C@@H](O)[C@H](O)[C@@](C)(COC(=O)/C=C/c6ccc(O)c(O)c6)[C@@H]5CC[C@]43C)[C@H]2O)C1 (relative stereo),> 10,> 10,9.7,4.3,9.7
CC1(C)CC[C@@]2(CC[C@]3(C)C(=CC[C@@H]4[C@@]5(C)C[C@@H](O)[C@H](O)[C@@](C)(COC(=O)/C=C/c6ccc(O)cc6)[C@@H]5CC[C@]43C)[C@H]2O)C1,> 10,> 10,> 10,> 10,> 10
CC1(C)CC[C@]2(CC[C@]3(C)C(=CC[C@@H]4[C@@]5(C)C[C@@H](O)[C@H](O)[C@@](C)(CO)[C@@H]5CC[C@]43C)[C@H]2O)C1,> 10,> 10,> 10,8.5,> 10
CC1(C)CC[C@@]2(CC[C@]3(C)C(=CC[C@@H]4[C@@]5(C)C[C@@H](O)[C@H](O)[C@@](C)(COC(=O)/C=C\c6ccc(O)cc6)[C@@H]5CC[C@]43C)[C@H]2O)C1 (relative stereo),> 10,> 10,> 10,> 10,> 10
CC1(C)CC[C@]2(CC[C@]3(C)C(=CC[C@@H]4[C@@]5(C)C[C@@H](O)[C@H](OC(=O)/C=C\c6ccc(O)cc6)[C@@](C)(CO)[C@@H]5CC[C@]43C)[C@H]2O)C1,> 10,> 10,> 10,> 10,> 10
CC1(C)CC[C@@]2(CC[C@]3(C)C(=CC[C@@H]4[C@@]5(C)C[C@@H](O)[C@H](OC(=O)/C=C/c6ccc(O)c(O)c6)[C@@](C)(CO)[C@@H]5CC[C@]43C)[C@H]2O)C1 (relative stereo),3,7.5,3.9,4.6,1.9
COc1cc(/C=C/C(=O)OC[C@@]2(C)[C@@H]3CC[C@]4(C)[C@H](CC=C5[C@@H](O)[C@]6(CCC(C)(C)C6)CC[C@]54C)[C@@]3(C)C[C@@H](O)[C@@H]2O)ccc1O,> 10,> 10,> 10,> 10,> 10
